Experimental data reported in ChEMBL document CHEMBL2440089, “CoMFA studies and in vitro evaluation of some 3-substituted benzylthio quinolinium salts as anticryptococcal agents” (Bioorg Med Chem, 2013).

Experiments:
Vero [1] = experiment: Cytotoxicity against african green monkey Vero cells at 10 ug/ml after 48 hrs by Neutral Red dye assay; format: cell-based; details: chlorocebus sabaeus
Cryptococcus neoformans = experiment: Antifungal activity against Cryptococcus neoformans ATCC 90113 by CLSI method; format: functional, organism-based
Procedure, shortened: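 Test samples in DMSO were serially diluted in saline and run in duplicate in Sabouraud dextrose broth, with final concentrations starting at 20 μg/mL. Absorbance at 530 nm was read before and after incubation. Each plate carried growth, solvent and media-blank controls, with amphotericin B as the drug control. IC50 (50% inhibition relative to controls) was obtained by curve fitting.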

Vero [2] = experiment: Cytotoxicity against african green monkey Vero cells after 48 hrs by Neutral Red dye assay; format: cell-based; details: chlorocebus sabaeus
Procedure, shortened: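 Kidney […] (VERO) cells were seeded at 25,000 cells/well and incubated for 24 h, then exposed to samples for 48 h. Viable cells were counted by Neutral Red dye uptake. IC50 was taken from growth-inhibition versus concentration curves. Doxorubicin served as the positive control and DMSO as the vehicle control.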

IC50 (Cryptococcus neoformans; read-out: IC50) [nM] | IC50 (Cryptococcus neoformans; read-out: pIC50 (converted)) [nM] | Structure (SMILES) | Activity (Vero [1]) | Activity (Vero [2]) [µM]
948 | 948 | Fc1ccccc1CSc1cc2ccccc2[n+](CCCCCC2CCCCC2)c1.[I-] | Non-toxic | –
27500 | 27500 | [I-].[O-][S+](c1ccc(F)cc1)c1cc2ccccc2[n+](CCCCCc2ccccc2)c1 (stereo not given) | Non-toxic | –
43300 | 43300 | C[n+]1c2ccccc2cc2[n-]c3ccccc3c21 [CRYPTOLEPINE] | – | 8.88
9040 | 9040 | Oc1ccc(CSc2cc3ccccc3[n+](CCCCCC3CCCCC3)c2)cc1.[I-] | Non-toxic | –
13200 | 13200 | Fc1cccc(Sc2cc3ccccc3[n+](CCCCCC3CCCCC3)c2)c1.[I-] | – | 1.23
1350 | 1350 | Clc1ccccc1CSc1cc2ccccc2[n+](CCCCCC2CCCCC2)c1.[I-] | Non-toxic | –
458 | 458 | Cc1ccc(CSc2cc3ccccc3[n+](CCCCCC3CCCCC3)c2)cc1.[I-] | – | 6.78
– | – | FC(F)(F)c1cccc(Sc2cc3ccccc3[n+](CCCCCC3CCCCC3)c2)c1.[I-] | Non-toxic | –
711 | 711 | Fc1cccc(CSc2cc3ccccc3[n+](CCCCCC3CCCCC3)c2)c1.[I-] | Non-toxic | –
14900 | – | [I-].[O-][S+](c1ccc(Br)cc1)c1cc2ccccc2[n+](CCCCCc2ccccc2)c1 (stereo not given) | Non-toxic | –
301 | 301 | [I-].c1ccc(CSc2cc3ccccc3[n+](CCCCCC3CCCCC3)c2)cc1 | Non-toxic | –
– | – | Cc1cccc(Sc2cc3ccccc3[n+](CCCCCC3CCCCC3)c2)c1.[I-] | – | 6.96
– | – | FC(F)(F)c1ccc(Sc2cc3ccccc3[n+](CCCCCC3CCCCC3)c2)cc1.[I-] | Non-toxic | –
– | – | [I-].c1ccc(Sc2cc3ccccc3[n+](CCCCCC3CCCCC3)c2)cc1 | – | 8.89
769 | 769 | Cc1cccc(CSc2cc3ccccc3[n+](CCCCCC3CCCCC3)c2)c1.[I-] | – | 4.95
18500 | 18500 | COc1cccc(Sc2cc3ccccc3[n+](CCCCCC3CCCCC3)c2)c1.[I-] | – | 8.22
– | – | Cc1ccccc1Sc1cc2ccccc2[n+](CCCCCC2CCCCC2)c1.[I-] | – | 7.53
360 | 361 | Brc1cccc(CSc2cc3ccccc3[n+](CCCCCC3CCCCC3)c2)c1.[I-] | Non-toxic | –
606 | 607 | COc1cccc(CSc2cc3ccccc3[n+](CCCCCC3CCCCC3)c2)c1.[I-] | Non-toxic | –

IC50 (Cryptococcus neoformans; read-out: IC50) [nM] | IC50 (Cryptococcus neoformans; read-out: pIC50 (converted)) [nM] | Structure (SMILES) | Activity (Vero [1]) | Activity (Vero [2]) [µM]
677 | 678 | Fc1ccc(CSc2cc3ccccc3[n+](CCCCCC3CCCCC3)c2)cc1.[I-] | Non-toxic | –
10000 | – | [I-].[O-][S+](c1ccc(C(F)(F)F)cc1)c1cc2ccccc2[n+](CCCCCc2ccccc2)c1 (stereo not given) | – | 21.4
422 | – | C[C@@H]1[C@H](O)[C@@H](C)/C=C/C=C/C=C/C=C/C=C/C=C/C=C/[C@H](O[C@@H]2O[C@H](C)[C@@H](O)[C@H](N)[C@@H]2O)C[C@@H]2O[C@](O)(C[C@@H](O)C[C@@H](O)[C@H](O)CC[C@@H](O)C[C@@H](O)CC(=O)O[C@H]1C)C[C@H](O)[C@H]2C(=O)O [AMPHOTERICIN B] | – | 7.03
2150 | 2150 | COc1ccc(CSc2cc3ccccc3[n+](CCCCCC3CCCCC3)c2)cc1.[I-] | Non-toxic | –
883 | 883 | CC(C)(C)c1ccc(CSc2cc3ccccc3[n+](CCCCCC3CCCCC3)c2)cc1.[I-] | Non-toxic | –
– | – | Cc1ccc(Sc2cc3ccccc3[n+](CCCCCC3CCCCC3)c2)cc1.[I-] | – | 5.27
416 | 417 | FC(F)(F)c1ccc(CSc2cc3ccccc3[n+](CCCCCC3CCCCC3)c2)cc1.[I-] | – | 7.94
1130 | 1130 | Brc1ccccc1CSc1cc2ccccc2[n+](CCCCCC2CCCCC2)c1.[I-] | Non-toxic | –
623 | 624 | COc1ccccc1CSc1cc2ccccc2[n+](CCCCCC2CCCCC2)c1.[I-] | Non-toxic | –
– | – | Oc1ccccc1Sc1cc2ccccc2[n+](CCCCCC2CCCCC2)c1.[I-] | – | 17.4
2340 | 2340 | Oc1cccc(Sc2cc3ccccc3[n+](CCCCCC3CCCCC3)c2)c1.[I-] | Non-toxic | –
88 | 88.3 | Clc1ccc(CSc2cc3ccccc3[n+](CCCCCC3CCCCC3)c2)cc1.[I-] | – | 2.3
9250 | 9250 | [I-].[O-][S+](c1cc2ccccc2[n+](CCCCCc2ccccc2)c1)c1ccccc1C(F)(F)F (stereo not given) | Non-toxic | –
3740 | 3740 | FC(F)(F)c1ccccc1Sc1cc2ccccc2[n+](CCCCCC2CCCCC2)c1.[I-] | Non-toxic | –
9080 | 9080 | [I-].[O-][S+](c1cc2ccccc2[n+](CCCCCc2ccccc2)c1)c1ccccc1Br (stereo not given) | Non-toxic | –
731 | 731 | COc1ccc(Sc2cc3ccccc3[n+](CCCCCC3CCCCC3)c2)cc1.[I-] | – | 7.67
10900 | 10900 | [I-].[O-][S+](c1cccc(C(F)(F)F)c1)c1cc2ccccc2[n+](CCCCCc2ccccc2)c1 (stereo not given) | Non-toxic | –
369 | 370 | Brc1ccc(CSc2cc3ccccc3[n+](CCCCCC3CCCCC3)c2)cc1.[I-] | Non-toxic | –
– | – | Oc1ccc(Sc2cc3ccccc3[n+](CCCCCC3CCCCC3)c2)cc1.[I-] | Non-toxic | –
